Assay results taken from BindingDB's records for doi:10.1021/jm980722p (Merck Research Laboratories, 1999).

Each compound was assayed against Integrin alpha-IIb/beta-3 (Homo sapiens, UniProt P08514+P05106) (assay: The compound was tested in vitro for the inhibition of aggregation of human gel-filtered platelets(GFP)).
Sequence of Integrin alpha-IIb/beta-3 (P05106 27-788 limits assumed): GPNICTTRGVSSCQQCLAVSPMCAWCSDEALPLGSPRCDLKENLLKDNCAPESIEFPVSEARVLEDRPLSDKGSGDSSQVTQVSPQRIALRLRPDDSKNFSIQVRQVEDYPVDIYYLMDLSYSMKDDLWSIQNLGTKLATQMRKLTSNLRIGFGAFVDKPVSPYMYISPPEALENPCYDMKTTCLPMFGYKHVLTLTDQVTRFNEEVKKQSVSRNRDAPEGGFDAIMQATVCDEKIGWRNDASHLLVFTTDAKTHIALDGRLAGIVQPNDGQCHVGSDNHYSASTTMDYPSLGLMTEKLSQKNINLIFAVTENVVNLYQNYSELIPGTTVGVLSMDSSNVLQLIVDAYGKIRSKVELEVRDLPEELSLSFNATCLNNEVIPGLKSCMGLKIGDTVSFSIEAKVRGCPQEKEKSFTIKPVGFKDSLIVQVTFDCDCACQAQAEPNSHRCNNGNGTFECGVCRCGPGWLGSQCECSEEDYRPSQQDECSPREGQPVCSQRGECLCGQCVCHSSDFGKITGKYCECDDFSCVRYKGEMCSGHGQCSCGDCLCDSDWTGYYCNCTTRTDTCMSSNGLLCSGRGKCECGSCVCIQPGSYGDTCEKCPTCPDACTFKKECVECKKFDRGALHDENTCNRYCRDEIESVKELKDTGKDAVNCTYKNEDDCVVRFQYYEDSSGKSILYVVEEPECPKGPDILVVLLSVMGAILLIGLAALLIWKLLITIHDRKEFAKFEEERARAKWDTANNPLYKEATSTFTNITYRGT
Sequence of Integrin alpha-IIb/beta-3 (P08514 32-887 limits assumed): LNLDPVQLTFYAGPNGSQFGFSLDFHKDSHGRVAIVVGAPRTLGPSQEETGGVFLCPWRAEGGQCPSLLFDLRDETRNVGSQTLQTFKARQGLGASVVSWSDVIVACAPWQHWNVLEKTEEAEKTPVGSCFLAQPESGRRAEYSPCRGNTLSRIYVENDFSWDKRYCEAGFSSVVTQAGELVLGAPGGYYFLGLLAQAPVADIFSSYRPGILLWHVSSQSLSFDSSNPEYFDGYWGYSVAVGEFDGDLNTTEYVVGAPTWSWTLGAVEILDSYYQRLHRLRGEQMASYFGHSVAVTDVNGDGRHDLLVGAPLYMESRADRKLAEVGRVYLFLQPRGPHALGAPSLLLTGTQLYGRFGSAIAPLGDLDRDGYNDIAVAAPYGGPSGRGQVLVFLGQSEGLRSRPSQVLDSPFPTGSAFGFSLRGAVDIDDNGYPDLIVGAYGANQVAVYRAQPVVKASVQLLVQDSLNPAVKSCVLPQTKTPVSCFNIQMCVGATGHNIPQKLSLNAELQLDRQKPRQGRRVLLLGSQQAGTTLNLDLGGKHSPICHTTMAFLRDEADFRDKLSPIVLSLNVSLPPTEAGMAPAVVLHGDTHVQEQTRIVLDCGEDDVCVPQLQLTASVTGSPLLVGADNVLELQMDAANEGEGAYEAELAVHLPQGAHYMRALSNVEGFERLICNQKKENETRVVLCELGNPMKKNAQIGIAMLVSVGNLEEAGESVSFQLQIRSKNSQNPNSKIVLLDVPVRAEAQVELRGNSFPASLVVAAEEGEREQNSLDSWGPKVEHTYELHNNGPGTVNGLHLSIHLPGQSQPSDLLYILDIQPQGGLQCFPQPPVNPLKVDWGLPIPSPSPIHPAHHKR
Sequence of Integrin alpha-IIb/beta-3 (P08514 891-1039 limits assumed): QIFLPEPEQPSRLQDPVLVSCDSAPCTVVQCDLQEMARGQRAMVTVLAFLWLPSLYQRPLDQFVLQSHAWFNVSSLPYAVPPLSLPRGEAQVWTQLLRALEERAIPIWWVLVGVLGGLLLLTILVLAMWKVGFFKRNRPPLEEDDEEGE
Procedure, shortened: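 Human gel-filtered platelets at 2 × 10⁸/mL were mixed with 0.1 mg/mL human fibrinogen, 1 mM CaCl₂ and the test compound, then challenged with ADP. Aggregation was read by light transmittance at 37 °C against control samples.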
`O=C(NC[C@@H](NS(=O)(=O)c1ccccc1)C(=O)O)c1cc2cc(CCC3CCNCC3)sc2s1` was tested, and the IC50 was 36 nM.
Compound `O=C(NC[C@@H](NS(=O)(=O)c1cccnc1)C(=O)O)c1cc2cc(CCC3CCNCC3)sc2s1` has an IC50 of 19 nM.
For `O=C(O)CCNC(=O)c1cc2cc(CCC3CCNCC3)sc2s1` [3-{[5-(2-Piperidin-4-yl-ethyl)-thieno[2,3-b]thiophene-2-carbonyl]-amino}-propionic acid], the IC50 was 410 nM.
Work on `O=C(O)CCNC(=O)c1cc2sc(CCC3CCNCC3)cc2s1` [3-{[5-(2-Piperidin-4-yl-ethyl)-thieno[3,2-b]thiophene-2-carbonyl]-amino}-propionic acid] yielded an IC50 of 500 nM.
Work on `CCOCCS(=O)(=O)N[C@@H](CNC(=O)c1cc2cc(CCC3CCNCC3)sc2s1)C(=O)O` [(S)-2-(2-Ethoxy-ethanesulfonylamino)-3-{[5-(2-piperidin-4-yl-ethyl)-thieno[2,3-b]thiophene-2-carbonyl]-amino}-propionic acid] yielded an IC50 of 7 nM.
Work on `CCOCCS(=O)(=O)N[C@@H](CNC(=O)c1cc2sc(CCC3CCNCC3)cc2s1)C(=O)O` [(S)-2-(2-Ethoxy-ethanesulfonylamino)-3-{[5-(2-piperidin-4-yl-ethyl)-thieno[3,2-b]thiophene-2-carbonyl]-amino}-propionic acid] yielded an IC50 of 10 nM.
With `O=C(NC[C@H](NS(=O)(=O)c1ccc(Cl)cc1)C(=O)O)c1cc2cc(CCC3CCNCC3)sc2s1` [(S)-2-(4-Chloro-benzenesulfonylamino)-3-{[5-(2-piperidin-4-yl-ethyl)-thieno[2,3-b]thiophene-2-carbonyl]-amino}-propionic acid] the IC50 was 11 nM.
Compound `CCCCS(=O)(=O)N[C@@H](CNC(=O)c1cc2cc(CCC3CCNCC3)sc2s1)C(=O)O` [(S)-2-(Butane-1-sulfonylamino)-3-{[5-(2-piperidin-4-yl-ethyl)-thieno[2,3-b]thiophene-2-carbonyl]-amino}-propionic acid] has an IC50 of 32 nM.
Compound `CCCCS(=O)(=O)N[C@@H](CNC(=O)c1cc2sc(CCC3CCNCC3)cc2s1)C(=O)O` [(S)-2-(Butane-1-sulfonylamino)-3-{[5-(2-piperidin-4-yl-ethyl)-thieno[3,2-b]thiophene-2-carbonyl]-amino}-propionic acid] has an IC50 of 10 nM.
Compound `CS(=O)(=O)N[C@@H](CNC(=O)c1cc2cc(CCC3CCNCC3)sc2s1)C(=O)O` [(S)-2-Methanesulfonylamino-3-{[5-(2-piperidin-4-yl-ethyl)-thieno[2,3-b]thiophene-2-carbonyl]-amino}-propionic acid] has an IC50 of 15 nM.
With `CS(=O)(=O)N[C@@H](CNC(=O)c1cc2sc(CCC3CCNCC3)cc2s1)C(=O)O` [(S)-2-Methanesulfonylamino-3-{[5-(2-piperidin-4-yl-ethyl)-thieno[3,2-b]thiophene-2-carbonyl]-amino}-propionic acid] the IC50 was 14 nM.
`O=C(NC[C@H](NS(=O)(=O)c1cccnc1)C(=O)O)c1cc2cc(C3CCNCC3)sc2s1` [(S)-3-[(5-Piperidin-4-yl-thieno[2,3-b]thiophene-2-carbonyl)-amino]-2-(pyridine-3-sulfonylamino)-propionic acid] showed an IC50 of 21 nM.
`O=C(NC[C@H](NS(=O)(=O)c1cccs1)C(=O)O)c1cc2cc(CCC3CCNCC3)sc2s1` [(S)-3-{[5-(2-Piperidin-4-yl-ethyl)-thieno[2,3-b]thiophene-2-carbonyl]-amino}-2-(thiophene-2-sulfonylamino)-propionic acid] showed an IC50 of 9 nM.
In the case of `O=C(NC[C@H](NS(=O)(=O)c1cccnc1)C(=O)O)c1cc2sc(CCC3CCNCC3)cc2s1` [(S)-3-{[5-(2-Piperidin-4-yl-ethyl)-thieno[3,2-b]thiophene-2-carbonyl]-amino}-2-(pyridine-3-sulfonylamino)-propionic acid], the IC50 is reported as 15 nM.
With `O=C(NC[C@H](NS(=O)(=O)c1cccs1)C(=O)O)c1cc2sc(CCC3CCNCC3)cc2s1` [(S)-3-{[5-(2-Piperidin-4-yl-ethyl)-thieno[3,2-b]thiophene-2-carbonyl]-amino}-2-(thiophene-2-sulfonylamino)-propionic acid] the IC50 was 13 nM.
Compound `O=C(NC[C@H](NS(=O)(=O)c1cccnc1)C(=O)O)c1cc2cc(CCCC3CCNCC3)sc2s1` [(S)-3-{[5-(3-Piperidin-4-yl-propyl)-thieno[2,3-b]thiophene-2-carbonyl]-amino}-2-(pyridine-3-sulfonylamino)-propionic acid] has an IC50 of 23 nM.
